High-throughput results as filed in PubChem.
This is a sample that favours compounds with a hit; in the whole collection about 6.1% have one here.
WT yeast gro inh = growth inhibition of WT strain, primary screen, mitochondrial fusion inhibitor project, WT and mutant strains, chemical genetic; hit rate 2.1% among 190,000; mitochondrial fusion phenotypic screen; inhibition, % at 10 µM; in the data active = inhibition above about 58%; tested in S. cerevisiae
Yeast life ext = compounds extending yeast replicative lifespan, primary screen, S. cerevisiae, OD615; S. cerevisiae growth with nicotinamide; deaD strain in restrictive glucose medium; inhibition of the nicotinamide effect, % at 10 µM; hit rate 0.68% among 130,000;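 active = inhibition above a set limit, placed 3 SD over the median of all compounds, cut at about 26% in these data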
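System: Modified budding yeast, DeaD strain | Buffer or medium: Restrictive glucose medium | Also added: 1.5 mM nicotinamide | Doses: 10 µM single point, 0.25% DMSO | Schedule: 48 h compound exposure at 30 °C, humidified | Detection: Absorbance at 615 nm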
Yeast growth inh = growth inhibitors of yeast BB579 in restrictive medium, primary screen, yeast lifespan-shortening project, S. cerevisiae; OD615, 48 h; inhibition, % at 10 µM; hit rate 0.51% among 140,000;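 active = inhibition above a set limit, 3 SD over the mean compound inhibition, cut at about 44% in these data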
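Test system: S. cerevisiae DeaD strain BB579 yeast; Medium: restrictive CSMM-D medium; Compound: one dose, 10 µM compound with 0.25% DMSO; Incubation: 4 h cell preincubation, 48 h compound exposure, 30 °C humidified; Signal: OD at 615 nm; Benchmarks: amphotericin B at 10 µg/mL as positive control.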
DAT uptake mod = changed hDAT dopamine uptake under cocaine IC80, either direction, primary screen, cocaine antagonist project, cell-based, LLC-PK1 hDAT, [14C]-dopamine uptake, MLSMR | Sodium-dependent dopamine transporter (Homo sapiens), Q01959 | LLC-PK1 hDAT cells, [14C]-dopamine uptake with cocaine IC80; actives deviate in either direction | B-score at 10 µM | hit rate 1.3% among 110,000 | AID 449768, 2010;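 active = Z score or B-score, a plate-position-corrected score, falls beyond the plate's 99.7% confidence bounds, in either direction; inactive = both scores lie inside the 99.7% bounds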
Target sequence (Q01959 whole entry, looked up): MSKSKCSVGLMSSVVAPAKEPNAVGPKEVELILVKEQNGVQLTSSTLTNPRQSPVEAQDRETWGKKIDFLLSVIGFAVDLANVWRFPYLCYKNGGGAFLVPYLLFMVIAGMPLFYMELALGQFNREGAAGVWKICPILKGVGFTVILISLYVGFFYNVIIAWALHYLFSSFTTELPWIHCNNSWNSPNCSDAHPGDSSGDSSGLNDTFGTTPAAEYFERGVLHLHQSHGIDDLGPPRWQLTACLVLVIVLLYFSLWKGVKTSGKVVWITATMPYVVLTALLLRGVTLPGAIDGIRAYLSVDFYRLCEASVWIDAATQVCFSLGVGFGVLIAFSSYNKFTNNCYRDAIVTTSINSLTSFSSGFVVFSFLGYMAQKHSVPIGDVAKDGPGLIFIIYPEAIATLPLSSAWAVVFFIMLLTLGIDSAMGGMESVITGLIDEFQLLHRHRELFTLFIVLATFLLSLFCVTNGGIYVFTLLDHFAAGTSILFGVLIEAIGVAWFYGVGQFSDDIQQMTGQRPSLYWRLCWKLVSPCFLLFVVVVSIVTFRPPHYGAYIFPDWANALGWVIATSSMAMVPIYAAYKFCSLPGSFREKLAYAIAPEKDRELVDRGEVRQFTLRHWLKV
Measles CPE = compounds protecting cells from measles virus cytopathic effect, primary screen, measles RdRp inhibitor project, single point, MLSMR library, absorbance; protection (pct of control), % at 4 µM; hit rate 1.5% among 140,000; Measles virus-infected cells, CPE protection; in the data active = protection mostly above about 24%, no sharp cut-off; inactive = mostly below about 26%
RAM network inh = inhibitors of the yeast RAM network, primary screen, dse1pr::URA3 reporter, 5-FOA selection. S. cerevisiae dse1pr::URA3 reporter, 5-FOA growth OD615, 2 d; analog-sensitive cbk1-as2 kinase mutant strain. hit rate 1.8% among 190,000. inhibition, % at 50 µM;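 active = inhibition above a set limit, 3 SD over mean compound inhibition, cut at about 8.4% in these data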;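 note: inhibition rescues growth on 5-FOA so higher OD means more RAM inhibition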
Hits are given with their value; . = inactive; / = not tested or not shown.

SMILES | WT yeast gro inh | Yeast life ext | Yeast growth inh | DAT uptake mod | Measles CPE | RAM network inh
O=C(Nc1nc(-c2ccc(Cl)s2)cs1)c1ccco1 | . | / | / | / | / | .
O=C(c1ccco1)N1CCN(Cc2nc3cc(Cl)ccc3c(=O)[nH]2)CC1 | . | / | / | / | / | .
CN1CCc2cc3c(c4c2[C@H]1[C@H](O)c1ccccc1-4)OCO3 | . | . | 62 | . | . | .
COCCCNC(=O)CSc1nc2c(sc3ccccc32)c(=O)n1CCCC(=O)NCC1CCCO1 (stereo not given) | . | / | / | / | / | .
Cc1ccc2cc(CN(C(=O)c3ccco3)c3ccccc3C)c(=O)[nH]c2c1 | 96 | . | . | . | . | .
O=C1CCC/C1=c1\s/c(=C\c2cccnc2)c(=O)n1-c1ccccc1 | . | . | . | . | 28 | .
N=c1n(Cc2ccc(Cl)cc2)c2ccccc2n1CC(O)COc1ccccc1 (stereo not given) | . | / | / | / | / | .
N#CCCN(CCN1CCCC1)S(=O)(=O)c1ccc(-c2ccc([N+](=O)[O-])cc2)cc1 | . | / | / | / | / | .
COC(=O)CNC(=O)c1nn(-c2cccc(OC)c2)c(=O)c2ccccc12 | . | . | . | . | 44 | .
Cc1nc(SCc2ccccc2)c(C(F)(F)F)c(=O)[nH]1 | . | . | . | . | . | .
COc1ccc(C2c3c(ncn(CCN4CCOCC4)c3=N)Oc3ccc4ccccc4c32)cc1 (stereo not given) | . | . | . | 3.4 | . | .
CCCC(=O)N1CCN(c2ccc([N+](=O)[O-])cc2Cl)CC1 | . | . | . | / | . | .
COc1ccc(CN(CCC(c2ccc(F)cc2)C2CCOC(C)(C)C2)C(=O)c2ccco2)cc1 (stereo not given) | . | . | . | / | . | 9.8
CCOc1ccccc1Nc1nc(N2CCCC2)nc(N2CCOCC2)n1 | / | / | / | . | / | /
CC(=O)N(O)CCCCCNC(=O)CCC(=O)N(O)CCCCCNC(=O)CCC(=O)N(O)CCCCCN | . | . | . | . | . | .
CSc1ccc(OC2CCCCC2NS(=O)(=O)c2ccc(Cl)cc2)cc1 (stereo not given) | 74 | . | . | / | . | .
COc1ccc(NS(=O)(=O)c2cc(NC(=O)[C@@H](NC(=O)c3ccccc3)C(C)C)ccc2C)cc1 | . | . | . | / | . | 8.6
CCOC(=O)CC(=O)CSc1nc(-c2ccc3c(c2)OCO3)cc(C(F)(F)F)c1C#N | . | . | . | . | . | .
COc1cccc(Nc2nnc(SCc3cc([N+](=O)[O-])cc4c3OCOC4)s2)c1 | . | . | . | -3.36 | . | .
COc1ccccc1NC(=O)c1ccc(NC(=O)CSc2ncccn2)cc1 | . | / | / | / | / | .
O=c1[nH]cnc2ccsc12 | . | / | / | / | / | .
Cc1nc(NCCc2ccccc2)c(C#N)c(C)c1[N+](=O)[O-] | . | . | . | / | . | .
CS(=O)(=O)N(CC(=O)Nc1ccccc1Sc1ccccc1)c1cccc(Br)c1 | . | . | . | . | . | 11
CC1CN(CC(=O)Nc2ccccc2Sc2ccccc2)CC(C)O1 (stereo not given) | . | 27 | . | / | . | .
CCCOc1ccc(C(=O)CCNc2cccc(Cl)c2)cc1 | . | / | / | / | / | 9.8
SMILES | WT yeast gro inh | Yeast life ext | Yeast growth inh | DAT uptake mod | Measles CPE | RAM network inh
O=c1[nH]c2ccccc2[n+]([O-])c1-c1ccccc1 | . | / | / | / | / | .
COc1ccc(N=Nc2nc(-c3ccccc3)c(-c3ccccc3)[nH]2)cc1 | . | . | . | / | . | 11
CCOC(=O)C1CCCN(C(=O)c2ccc3c(=O)n(CCOC)c(=S)[nH]c3c2)C1 (stereo not given) | . | / | . | . | 28 | .
Clc1ccc(-c2cc3ccccc3nc2N2CCCC2)cc1 | 69.5 | . | . | . | . | .
Nc1cccc2c1C(=O)N(C(=O)c1ccc(Cl)c(S(=O)(=O)N3CCCCCC3)c1)C2=O | . | 75 | . | . | . | .
O=C1NC(=S)N/C1=C/c1cc([N+](=O)[O-])ccc1O | . | . | . | -2.1 | . | .
CCOC(=O)c1c(-c2ccccc2)cn2c(C)cc(C)nc12 | . | / | / | / | / | .
CCS(=O)(=O)c1ccc(C(=O)Nc2cccc(Cl)c2)c(Cl)c1Cl | . | . | . | . | . | .
Cc1ccc(-c2nc3sc4c(N)ncnc4c3c3c2CCCC3)cc1 | . | . | . | -4.94 | 24.8 | .
COc1cccc(NC(=S)NCCN2CCOCC2)c1 | . | . | . | / | . | .
CCOc1cc(/C=N/O)ccc1OCC(=O)Nc1cccc(C)c1 | . | . | . | / | . | .
CSc1nc(C(=O)N2CCc3c([nH]c4ccccc34)C2c2ccccn2)cs1 (stereo not given) | 59 | / | / | / | / | .
COc1ccc(/C=C2\CCc3ccccc3C2=O)cc1Cn1nc(C)cc1C | 80 | . | . | 4.9 | . | .
CCOC(=O)c1c(/N=C/c2cccc([N+](=O)[O-])c2O)sc(C)c1C | . | . | 75.3 | / | . | .
COc1cc(C2NC(=O)NC(C)=C2C(=O)OCc2ccccc2)ccc1O (stereo not given) | . | / | . | . | . | .
Cc1cccc(N2CCN(C(=S)Nc3ccc4nc5n(c(=O)c4c3)CCCCC5)CC2)c1C | . | / | / | / | / | .
O=C(Nc1nc2c(s1)CCc1ccccc1-2)c1cccs1 | . | / | . | . | . | .
S=C(NCCN1CCOCC1)Nc1ccc(Cl)c(Cl)c1 | . | / | / | / | / | .
FC(F)Sc1ccc(NC(=S)NC2CCCCC2)cc1 | . | . | . | . | . | .
COc1ccc(S(N)(=O)=O)cc1C(=O)NCCCN1CCN(c2ccc(C)cc2)CC1 | . | 58 | . | . | . | .
COc1ccc2c(Cl)c(-c3nnc4n3CCCCC4)sc2c1 | . | . | . | . | 42.7 | .
COc1cccc(C(=O)Nc2ccccc2F)c1 | . | / | / | / | / | .
COc1ccc(COc2cc(-c3cccc(OC)c3)nc3ccc(NC(=O)c4ccc(Cl)cc4)cc23)cc1 | . | . | . | . | . | 8.4
N#CCCCn1c(=O)oc2ccccc21 | . | / | / | / | / | .
FC(F)Sc1ccc(NC(=S)NCC2CCCCC2)cc1 | 78 | . | . | . | . | .
CC(CNC(=O)COc1ccccc1)OC(=O)Nc1ccc(Cl)c(Cl)c1 (stereo not given) | 82 | . | . | / | . | .
COc1cc(/C=C(/C#N)c2ccc(F)cc2)ccc1Oc1ccc([N+](=O)[O-])cn1 | . | . | . | / | . | .
Cc1ccc(S(=O)(=O)c2cc3ccccc3nc2N)cc1 | . | / | / | / | / | .
Cc1cc(C)c2nc(N3CCCC(C(=O)NCCCN4CCOCC4)C3)sc2c1 (stereo not given) | . | . | . | . | . | .
